mABHD4 FP: ABHD4 inhibitors, primary screen, biochemical, fluorescence polarization, mouse; (Lyso)-N-acylphosphatidylethanolamine lipase (Mus musculus), Q8VD66; purified mABHD4, FP-Rh probe fluorescence polarization; inhibition, % at 8.92 µM; hit rate 0.54% among 370,000; AID 720543, 2013;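 active = inhibition exceeding the mean over every tested compound plus 3 SD, cut at about 30% in these data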;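 note: 0% = plate median of compound wells and 100% = S159A mutant with DMSO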
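Assay system: wild-type mouse ABHD4 protein; compound: single nominal dose of 8.92 µM, 0.89% DMSO final; schedule: 45 min + 60 min at 25 °C; measured by: FP readout, ex 525 nm / em 598 nm; evaluation: % inhibition of FP-Rh probe binding versus controls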
JMJD2C inh: inhibitors of GASC-1 histone demethylase, primary screen, biochemical, fluorescence, DELFIA europium. GST-JMJD2C(1-420) H3K9me3 demethylation. inhibition, % at 2.35 µM. hit rate 0.069% among 330,000;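 active = more than half of a compound's replicate wells show inhibition beyond 50%, single wells judged on their own value; inconclusive = some, but no more than half, of replicates pass 50% inhibition; inactive = no replicate passes 50% inhibition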;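 note: signal counts dimethyl H3K9 product captured on neutravidin plate; 0% = median of DMSO wells and 100% = 0.3 times that DMSO median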
SIAE inh: human SIAE inhibitors, primary screen, biochemical, fluorescence polarization, FP-Rh probe, 1536-well HTS. Sialate O-acetylesterase (Homo sapiens), Q9HAT2. SIAE FP-Rh probe binding. hit rate 0.69% among 370,000. inhibition, % at 9.66 µM;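 active = inhibition above a cutoff: mean of compounds within the control limits plus 3 SD of those, cut at about 17% in these data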;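 note: 0% = plate median of compound wells and 100% = probe without SIAE protein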
PRMT1 FP inh: PRMT1 methyltransferase inhibitors, primary screen, biochemical, fluorescence polarization. recombinant PRMT1, activity-based probe fluorescence polarization. inhibition, % at 2.79 µM. hit rate 1.3% among 370,000. AID 652257, 2013;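 active = inhibition above about 21% made by adding two undisclosed values, limit read from the data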
HTRA1 inh: HTRA1 serine protease inhibitors, primary screen, biochemical, fluorescence polarization, HTS; Q92743; recombinant HTRA1, FP-rhodamine activity-based probe; inhibition, % at 5.96 µM; hit rate 0.5% among 340,000; in the data active = inhibition above about 36%;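 note: 0% = enzyme with DMSO and 100% = wells lacking enzyme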
Target sequence (Q92743 whole entry, looked up): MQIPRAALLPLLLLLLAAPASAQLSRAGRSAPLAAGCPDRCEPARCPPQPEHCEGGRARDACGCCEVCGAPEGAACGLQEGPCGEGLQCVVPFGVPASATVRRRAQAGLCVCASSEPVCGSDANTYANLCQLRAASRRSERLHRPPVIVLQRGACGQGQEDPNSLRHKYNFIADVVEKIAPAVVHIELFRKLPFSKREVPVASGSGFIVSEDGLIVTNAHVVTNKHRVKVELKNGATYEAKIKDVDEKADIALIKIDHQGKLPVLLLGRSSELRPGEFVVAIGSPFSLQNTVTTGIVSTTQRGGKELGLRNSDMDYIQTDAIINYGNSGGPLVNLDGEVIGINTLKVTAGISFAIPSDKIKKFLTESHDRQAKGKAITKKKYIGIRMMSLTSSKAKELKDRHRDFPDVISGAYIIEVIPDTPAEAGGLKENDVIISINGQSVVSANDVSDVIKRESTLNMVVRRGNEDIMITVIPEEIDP
ABHD4 confirm: ABHD4 inhibitors, retest, confirmation, biochemical, fluorescence polarization, mouse | shares compounds with mABHD4 FP | purified mABHD4, FP-Rh probe fluorescence polarization | inhibition, % at 8.92 µM | hit rate 55% among 1,800;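 active = mean inhibition across replicates above the hit cutoff set in the primary screen, cut at about 30% in these data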;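 note: 0% = wild-type ABHD4 with DMSO and 100% = catalytically dead S159A mutant with DMSO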
An asterisk follows results filed as active; ? = inconclusive; . = no result shown; + = active, no number; ! = not confirmed by another sample. An excerpt weighted towards active compounds, which were near 2.4% of everything screened.

SMILES | mABHD4 FP | JMJD2C inh | SIAE inh | PRMT1 FP inh | HTRA1 inh | ABHD4 confirm
C=CCSC1=N/C(=C\C=C\c2ccco2)C(=O)S1 | 64.1* | -1.7 | 13.3 | 44.5* | 23.7 | 6.8
Cc1ccc(C=Nc2ccc(N(C)C)cc2)o1 | 39.7* | 3.8 | 9.8 | 12.3 | 52.5* | 33.5*
CN1CCN(C(c2ccc(C(F)(F)F)cc2)c2ccc3cccnc3c2O)CC1 (stereo unspecified) | 5.7 | 5.1 | 3.2 | 6.3 | . | .
S=c1[nH]c(-c2ccccc2)cn1/N=C/c1cccc2ccccc12 | 2.8 | -6.0 | 4.8 | 14.7 | -33.5 | .
CC(=O)Nc1ccc(/C=N\NC(=O)c2cccc(S(=O)(=O)N(C)C)c2)cc1 | 2.8 | . | -2.6 | 0.1 | . | .
CC(=O)Nc1ccc(S(=O)(=O)NCc2ccc3c(c2)cc(C)n3C)cc1 | 46.1* | -11.3 | 14.7 | 13.8 | 27.2 | -13.4
CNC[C@@H](Cc1ccccc1)NC[C@@H](CC1CCCCC1)NCCCc1ccccc1 | 38.5* | -8.0 | 5.4 | 1.4 | 3.7 | 46.1*
CCCCCCCCCCC(C(=O)O)C1(C(=O)O)CCC(=O)O1 (stereo unspecified) | -0.2 | . | -0.1 | 1.2 | . | .
COc1ccc(-c2c(C(=O)c3ccc(Br)cc3)[nH]c(N)c2C(=O)NCCc2c[nH]c3ccccc23)cc1OC | 33.1* | . | 8.3 | 0.9 | . | 24.3
Cc1cccc(-c2cccc3c4c([nH]c23)[C@@H]2C[C@H](N(C)C(=O)c3ccccc3C)[C@H]([C@H](C)O)C(=O)N2CC4)c1 | 3.3 | . | -4.6 | 1.0 | . | .
O=C(CN1CCN(S(=O)(=O)c2ccc(Br)s2)CC1)NCC1CCCCC1 | -13.4 | . | -3.8 | 8.1 | -2.4 | .
CN(C)c1ccc(O)c2c1CC1CC3[C@@H](N(C)C)C(=O)C(C(N)=O)C(=O)[C@]3(O)C(=O)C1C2=O (stereo partly specified) | 61.1* | . | 10.3 | 11.3 | 27.6 | -3.9
CNC(=O)C[C@@H]1CC[C@@H]2[C@H](COc3ccc(NC(=O)c4cccc(F)c4)cc3C(=O)N2C)O1 | 5.1 | . | 4.4 | 3.5 | . | .
N#Cc1c(N)nc2c3c(sc(=N)c2c1N)NC(=O)CC3c1ccccc1 (stereo unspecified) | 30.5* | -1.8 | -1.9 | 7.7 | 25.8 | -77.0
Cc1ccc(NC(=O)CC2SC(=NC3CCCCC3)NC2=O)cc1 (stereo unspecified) | -18.4 | 10.5 | -1.9 | 8.0 | -4.8 | .
O=C1c2ccc3c4c(ccc(c24)C(=O)N1CCCCO)C(=O)N(CCCCO)C3=O | 37.9* | 6.8 | 16.6 | 9.1 | 18.1 | 27.2
CC(=O)c1ccc(OC(=O)CCc2ccccc2)cc1 | -2.9 | 4.0 | 3.2 | -2.0 | 2.9 | .
COc1cccc(NC(=O)C2CCCN2C(=O)Nc2cccc3c2OCO3)c1 (stereo unspecified) | -1.3 | . | 13.9 | -5.1 | . | .
CCc1ccc(S(=O)(=O)Nc2cc(SCC(=O)O)c(O)c3ccccc23)cc1 | 31.4* | ? | 6.9 | 76.8* | 29.7 | 45.0*
Cc1ccc(C(O)c2ncc(-c3ccc4ccccc4c3)[nH]2)cc1F (stereo unspecified) | -6.8 | . | -6.8 | -1.9 | . | .
Oc1csc(Cc2nc(-c3ccc(-c4ccccc4)cc3)cs2)n1 | 33.1* | 0.6 | 4.5 | 1.2 | 1.8 | -8.2
COc1ccccc1C=NN=C(NN=Cc1ccccc1OC)NN=Cc1ccccc1OC | 19.4 | . | 6.8 | 1.8 | 15.2 | .
Cc1nnc(SCC(=O)Nc2ccc3[nH]c(=O)[nH]c3c2)s1 | -3.4 | 0.0 | 0.9 | 2.0 | 7.3 | .
Cc1nn(Cc2ccccc2)c2c1C(c1cccc(Cl)c1)C(C#N)=C(N)O2 (stereo unspecified) | 54.4* | 6.9 | 12.8 | -2.6 | 14.3 | 40.5*
CC[C@H](CCCCCC#N)CCC(=O)N(c1ccccc1)c1ccccc1 | -6.8 | . | 1.5 | 2.4 | . | .
SMILES | mABHD4 FP | JMJD2C inh | SIAE inh | PRMT1 FP inh | HTRA1 inh | ABHD4 confirm
COc1cc(/C=N/Nc2cccc3cccnc23)cc(OC)c1O | 31.6* | 4.1 | -1.8 | 7.6 | 15.1 | 32.7*
CCOc1ccc(N2C(=O)C(Cl)=C(Nc3ccccc3O)C2=O)cc1 | 34.2* | -4.4 | 1.7 | 22.1* | -6.1 | 19.4
CCN(CC)c1ccc(C=NNC(=O)Cc2cc(=O)[nH][nH]2)c(O)c1 | 32.9* | . | 11.9 | 0.6 | . | 21.8
COc1ccc(CC(=O)OCC(=O)Nc2ccc3[nH]c(=O)[nH]c3c2)cc1 | 6.9 | 25.8 | -0.2 | 1.3 | 2.1 | .
CN1C2CCCC1CC(NC(=O)c1nn(C)c3ccccc13)C2 (stereo unspecified) | 13.5 | . | 6.0 | 2.3 | . | .
CCN1C(=O)c2cccc3c(N)ccc(c23)C1=O | 33.3* | 7.6 | 8.7 | 171.7* | 24.4 | 58.0*
COP(=O)(O)C(COCCC(CC(C)C)NC(=O)OCc1ccccc1[N+](=O)[O-])NC(=O)OCc1ccccc1 (stereo unspecified) | -1.1 | . | 0.7 | 1.4 | . | .
Cn1cccc1C(=O)N1CCN(S(=O)(=O)c2cccs2)CC1 | 3.1 | . | -0.6 | 4.6 | . | .
Nc1[nH]c(C(=O)c2ccc(Br)cc2)c(-c2ccc(F)cc2)c1C(=O)NCCc1c[nH]c2ccccc12 | 32.8* | . | 5.8 | 4.6 | . | 26.3
C=CCNC(=S)N(C)[C@H]1C[C@H]2c3[nH]c4c(-c5ccccc5)cccc4c3CCN2C(=O)[C@H]1[C@H](C)O | 1.1 | . | 5.7 | 5.3 | . | .
CC(=O)C1=C(C)NC2=C(C(=O)c3ccccc32)C1c1ccccc1 (stereo unspecified) | 40.8* | -21.9 | 9.0 | 3.2 | 12.3 | 82.7*
Cc1ccc(Nc2nc(NCCO)c3ccccc3n2)cc1C | 35.1* | 5.5 | -4.2 | -3.9 | 5.4 | 78.0*
C(=N\Nc1nc2ccccc2[nH]1)/c1ccccc1 | 11.4 | 14.0 | 12.7 | 5.4 | -2.6 | .
COc1cc(C(=O)OCc2csc(CC(=O)Nc3ccccc3C)n2)ccc1OCC(C)C | 42.9* | . | 1.9 | 1.7 | -24.9 | 14.4
NCCOc1ccc(C23CC4CC(CC(C4)C2)C3)cc1 | 31.7* | 0.2 | 0.1 | 5.0 | 11.0 | 37.4*
O=C1C2C(C(=O)N1/N=C/c1cc([N+](=O)[O-])c(O)cc1O)C1C=CC2C12CC2 (stereo unspecified) | 30.8* | -1.8 | -1.0 | 2.2 | 17.9 | 20.7
CCOc1ccc2[nH]c3c(N4CCc5ccccc5C4)ncnc3c2c1 | 34.9* | -24.7 | 16.1 | -6.5 | . | 53.3*
N=c1n(CCN2CCCCC2)c2ccccc2n1CC(=O)c1cccs1 | 42.8* | 8.6 | 1.4 | -3.5 | 1.9 | 12.7
CCCCNc1c(-c2ccc(SC3CCCCC3)cc2)nc2cnccn12 | 33.8*! | . | 13.8 | 11.0 | -17.2 | 14.2
COC(=O)C1CN(Cc2cn(CCOC(C)=O)nn2)CCS(=O)(=O)N1Cc1ccc(Cl)cc1 (stereo unspecified) | 1.0 | . | -8.2 | 4.5 | . | .
CC(C)(C)c1csc(NC(=O)CSc2nc3ccccc3c(=O)[nH]2)n1 | -3.1 | 2.3 | -8.5 | 8.1 | -31.3 | .
CN(C)c1ccc(O)c2c1CC1CC3C(N(C)C)C(=O)C(C(N)=O)=C(O)[C@@]3(O)C(=O)C1=C2O (stereo partly specified) | 59.8* | -9.1 | 8.6 | 16.5 | 14.5 | 25.9

Screening data: PubChem, several laboratories
